CFTR F508del cor: CFTR F508del correction in bronchial cells | CFBE cells, YFP halide quenching; stimulated with forskolin plus potentiator P3; % fluorescence drop versus neutral controls | activity (quench increase), % at 7.58 µM | 0.36% of 350,000 active | AID 720511;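 active = mean added fluorescence quench of at least 8% versus neutral control, with both replicates also reaching 8%; inconclusive = only one of the mean or replicate conditions met; inactive = mean below 8% and not both replicates reaching 8%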;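 note: cells transiently co-express mutant CFTR-F508del with the halide-sensitive YFP; corrector assay measuring rescue of mutant channel to the surface after 24 h compound exposure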
FGF22 binding: shifts melting point of recombinant human FGF22. recombinant FGF22 thermal shift, SYPRO orange fluorescence; percent of sucrose octasulfate shift, DMSO zero. activity (Tm shift, normalised), % at 9.99 µM. 1.5% of 340,000 active;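 active = mean Tm shift, scaled 0 neutral to 100 positive control, at about 1.3% or above, every replicate too, limit read from the data; inconclusive = no clear call, values can overlap the other calls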
dFosB act-1: enhances mouse delta FosB homodimer DNA binding | P13346 | purified delta FosB, TAMRA-CDK5 oligo fluorescence polarization; percent of positive-control signal above neutral wells | activation, % at 25 µM | 0.99% of 340,000 active;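 active = mean activation above about 17%, with every replicate also reaching it, limit read from the data, passing the limit was not always enough; inconclusive = only one of the two conditions met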
Target sequence (P13346 whole entry, looked up): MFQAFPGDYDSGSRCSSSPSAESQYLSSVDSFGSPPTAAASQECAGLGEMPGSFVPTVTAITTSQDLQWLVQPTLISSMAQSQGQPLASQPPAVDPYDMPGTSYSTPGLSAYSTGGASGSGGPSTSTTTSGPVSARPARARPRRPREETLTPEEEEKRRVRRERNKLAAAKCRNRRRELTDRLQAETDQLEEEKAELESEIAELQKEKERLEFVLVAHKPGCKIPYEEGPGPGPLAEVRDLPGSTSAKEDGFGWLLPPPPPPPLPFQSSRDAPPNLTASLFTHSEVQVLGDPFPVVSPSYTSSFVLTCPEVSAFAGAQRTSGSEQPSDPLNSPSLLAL
S100A4 inh HTS: inhibitors of human S100A4 binding to myosin IIA peptide | S100A4/TAMRA-MyoIIA peptide fluorescence polarization | inhibition, % at 10.7 µM | 0.14% of 360,000 active | AID 652163;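 active = mean inhibition of at least 70% across replicates, with every replicate also reaching that level; inconclusive = mean inhibition reaches 70% but some replicates fall short; inactive = mean inhibition below 70%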
Target sequence (P26447 whole entry, looked up): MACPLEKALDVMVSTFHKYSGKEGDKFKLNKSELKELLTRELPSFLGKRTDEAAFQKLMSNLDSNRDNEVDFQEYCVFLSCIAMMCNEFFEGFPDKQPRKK
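Material: S100A4 monomer (human). Medium: Calcium-containing HEPES buffer, pH 7.2. Probe or stimulus: labelled myosin peptide probe, 5 nM. Compound dosing: one concentration per compound. Timing: polarization read 5 min after assay mix addition, stable 5–60 min. Benchmarks: DMSO as neutral control, TFP as positive control.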
dFosB act-2: delta FosB (mouse) homodimer activation. shares compounds with dFosB act-1. purified delta FosB, TAMRA-CDK5 oligo fluorescence polarization; normalised: neutral wells 0, positive control 100. activation, % at 24.9 µM. 2,400 tested, under 10 active. AID 588690;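 active = highest replicate activation at or above 34% and every replicate reaching that threshold; inconclusive = meets only one of the two criteria; inactive = meets neither criterion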;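 note: higher polarization means more probe DNA bound by delta FosB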
Starred values were filed as active, the others as inactive; ? = inconclusive; . = no result shown. A selection: hits, their analogues and other compounds. The true share with any hit is near 2.2%.

SMILES | CFTR F508del cor | FGF22 binding | dFosB act-1 | S100A4 inh HTS | dFosB act-2
O=C(C[C@H]1C[C@@H]2c3cc(NC(=O)NC4CCCC4)ccc3O[C@@H]2[C@@H](CO)O1)NCc1cccnc1 | 0 | . | . | -2 | .
O=C(COC(=O)c1ccc2c(c1)C(=O)N(c1cccc3ncccc13)C2=O)c1ccc(Cl)cc1 | -1 | 44* | 65* | 1 | 2
CC(C)(C)OC(=O)N1CCC[C@H]1C(=O)N1CCC[C@H]1C(=O)NCc1ccc(F)cc1F | -2 | 0 | . | -7 | .
CC(=O)Nc1ccc(NC(=O)C(C)OC(=O)c2cccc(S(=O)(=O)N3CCCCC3)c2)cc1 (configuration not stated) | 0 | 0 | 32* | 0 | -4
O=C(CSc1nc2ccccc2c(=O)n1-c1ccccc1)c1c[nH]c2ccccc12 | 2 | 0 | 29* | 5 | 5
COc1ccc(/C=C/C(=O)NC(=S)Nc2ccccc2C(=O)NC2CCCCC2)cc1 | -3 | 1 | 44* | 3 | -3
O=C(NC1CCCC1)C(c1cccnc1)N(CCc1ccccc1)C(=O)c1ccco1 (configuration not stated) | 3 | 0 | -1 | 1 | .
Cc1ccc(S(=O)(=O)N(C)C[C@@H]2Oc3c(NC(=O)c4ccncc4)cccc3C(=O)N([C@H](C)CO)C[C@@H]2C)cc1 | 3 | 0 | . | -1 | .
COCC#Cc1ccc2c(c1)O[C@@H](CN(C)C(=O)C1CCC1)[C@H](C)CN([C@H](C)CO)S2(=O)=O | 1 | 0 | . | 8 | .
Cc1ccc(C)c(NC(=O)Cn2cc(C(=O)C3CC3)c3ccccc32)c1 | -1 | 0 | 72* | -2 | 0
Cc1nc(NC(=O)c2ccc(Br)o2)ccc1Br | 1 | 0 | 1 | -1 | .
CC(C)NC(=O)N(C)C[C@@H]1Oc2ncc(C#Cc3ccncc3)cc2C(=O)N([C@H](C)CO)C[C@@H]1C | -1 | 0 | . | 49 | .
O=C(NCC[C@H]1CC[C@H](NS(=O)(=O)c2ccc(Oc3ccccc3)cc2)[C@@H](CO)O1)C1CC1 | 3 | 0 | . | 1 | .
CO[C@H]1CN(C)C(=O)c2cc(NS(=O)(=O)c3cn(C)cn3)ccc2OC[C@H](C)N(Cc2cccc(F)c2)C[C@@H]1C | 0 | 0 | . | 4 | .
C=CCN(c1ccccc1)S(=O)(=O)c1cccc(C(=O)Nc2nc3ccccc3[nH]2)c1 | . | . | 47* | . | 1
CC(=O)N(C)C[C@@H]1Oc2ncc(-c3cccc(F)c3)cc2C(=O)N([C@H](C)CO)C[C@@H]1C | 1 | 0 | . | -3 | .
O=C(N/N=C/c1ccc(O)cc1)c1cccc(C(F)(F)F)c1 | . | . | 1 | . | .
NS(=O)(=O)c1ccc(CCNC(=O)c2ccc(NC3=NC4CS(=O)(=O)CC4S3)cc2)cc1 (configuration not stated) | . | . | 18* | . | 5
COc1cccc(-n2c(SCC(=O)Nc3cc(C)on3)nc3c([nH]c4ccccc43)c2=O)c1 | 2 | 0 | 39* | -3 | 3
COc1cc(OC)cc(C(=O)OC/C(O)=C(\C#N)c2nc3ccccc3[nH]2)c1 | 1 | 0 | 40* | -2 | 4
O=C(Cn1ncc2c([nH]c3ccccc32)c1=O)NCCc1ccccc1 | -6 | 0 | 44* | -7 | -1
O=C(COC(=O)c1ccc2c(c1)OCO2)Nc1ncc(Cl)cc1Cl | 3 | 0 | -8 | -7 | .
CCN(CC)CCN1C(=O)c2cccc3cc(N)cc(c23)C1=O | 0 | 0 | 24* | 10 | -4
O=C(COC(=O)c1ccc(Br)cc1)NCc1ccc(F)cc1 | 3 | 0 | 20* | 0 | 2
Cc1noc(C)c1S(=O)(=O)N(C)C[C@@H]1Oc2ccc(NC(=O)Nc3ccc(C(F)(F)F)cc3)cc2CC(=O)N([C@H](C)CO)C[C@@H]1C | -1 | 0 | . | . | .
SMILES | CFTR F508del cor | FGF22 binding | dFosB act-1 | S100A4 inh HTS | dFosB act-2
Oc1c(CN2CCOCC2)cc(CN2CCOCC2)c(O)c1CN1CCOCC1 | 0 | 0 | -7 | 0 | .
O=C(C[C@H]1CC[C@H](NC(=O)C2CCOCC2)[C@@H](CO)O1)Nc1nccs1 | -3 | 0 | . | 10 | .
CN(C)S(=O)(=O)c1cccc(NC(=O)COC(=O)/C=C/c2ccc(Br)o2)c1 | -2 | 0 | -10 | 20 | .
Cc1c(Cl)cccc1NC(=O)Cn1nnc(C(=O)NCc2cccs2)c1N | . | . | 39* | . | -3
CCOC(=O)c1c(CSC(=N)N)n(-c2ccc(C)cc2)c2cc(Br)c(OC(C)=O)cc12 | . | . | 37* | . | 2
O=C(COC(=O)c1cc(Br)ccc1O)NNC(=O)c1ccc(Cl)cc1 | 0 | 0 | 26* | -1 | 3

Screening results as filed in PubChem BioAssay.
